From PubChem BioAssay
S1P1 ag pot: S1P1 agonists and agonism potentiators, primary screen, cell-based, primary and confirmation screens, CRE-bla reporter. Sphingosine 1-phosphate receptor 1 (Homo sapiens), P21453. S1P1 CRE-bla cells, forskolin, beta-lactamase FRET, potentiator mode; S1P1 agonist co-added at EC20, 2 nM; 100% = saturating reference agonist, 0% = basal. activation, % at 9.5 µM. actives 0.57% (n = 56,000);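 active means activation above a cutoff set at the mean activation of all tested compounds plus 3 SD, cut at about 54% in these data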;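 further: forskolin at 4 µM as EC80 and the EC20 agonist is SEW2871; 100% = SEW2871 at its EC100 plus forskolin at EC80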
HTR1A agonist: human 5-HT1a receptor agonists, primary screen, cell-based, CHO, Ga15 NFAT-bla reporter | 5-hydroxytryptamine receptor 1A (Homo sapiens), P08908 | CHO 5-HT1a Ga15 NFAT-bla reporter, FRET ratio; 0% basal, 100% maximal reference agonist | activation, % at 10 µM | actives 0.56% (n = 65,000) | AID 567, 2006;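 active means activation above the screen-wide mean activation plus 3 SD, cut at about 19% in these data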;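 further: 0% = DMSO wells and 100% = 5-CT at EC100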
S1P3 ag: human S1P3 receptor agonists, primary screen, cell-based, primary and confirmation, NFAT-BLA reporter; activation, % at 4.5 µM; actives 0.1% (n = 60,000); S1P3 NFAT-BLA reporter cells, agonism, FRET ratio; relative to 1 µM S1P, basal subtracted;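 active means activation above the screen-wide mean plus 3 SD, cut at about 4.5% in these data, passing the limit was not always enough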
Target sequence (Q99500 whole entry, looked up): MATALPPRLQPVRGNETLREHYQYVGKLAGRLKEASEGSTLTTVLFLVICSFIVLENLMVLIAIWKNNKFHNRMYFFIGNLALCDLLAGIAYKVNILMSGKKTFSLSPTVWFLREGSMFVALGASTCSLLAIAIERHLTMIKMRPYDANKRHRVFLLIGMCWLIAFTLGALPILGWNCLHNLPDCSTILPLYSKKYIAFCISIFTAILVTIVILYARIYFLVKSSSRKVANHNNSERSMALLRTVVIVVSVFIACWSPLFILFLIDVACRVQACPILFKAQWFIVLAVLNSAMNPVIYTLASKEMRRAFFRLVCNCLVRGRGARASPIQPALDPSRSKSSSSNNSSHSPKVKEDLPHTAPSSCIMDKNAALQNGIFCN
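Assay system: stable CHO line with human S1P3, Gα16, NFAT-BLA reporter; Detection: FRET β-lactamase substrate fluorescence, excitation 405 nm, 460/535 nm emission ratio, background-subtracted; Read-out: percent activation versus median 1 µM S1P response, basal-subtracted, per plate; Incubation: cells plated overnight, compound 4 h 37 °C, substrate 2 h RT.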
5HT1E ag: 5-HT1E receptor agonists, primary screen, cell-based, HTS; 5-hydroxytryptamine receptor 1E (Homo sapiens), P28566; CHO 5-HT1E Ga15 NFAT-bla reporter, FRET; 0% DMSO wells, 100% control agonist wells; activation, % at 6 µM; actives 0.69% (n = 65,000);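 active means activation above a set limit, the screen-wide mean activation plus 3 SD, cut at about 8.5% in these data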;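 further: 100% = positive control agonist at 1 µM giving full maximal response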
5-HT1A blocker: human 5-HT1a receptor antagonists, primary screen, cell-based, CHO, Ga15 NFAT-bla reporter; CHO 5-HT1a Ga15 NFAT-bla reporter, antagonist mode; 5-hydroxytryptamine receptor 1A (Homo sapiens), P08908; actives 0.68% (n = 62,000); inhibition, % at 10 µM;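 active means inhibition above the mean of all tested compounds plus 3 SD, cut at about 43% in these data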;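 further: receptor stimulated by 5-CT agonist at 100 nM near EC80; beta-lactamase reporter measured by ratiometric fluorescence of a cleavable substrate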
HTR1E antagonist: 5-HT1E receptor antagonists, primary screen, cell-based, HTS; 5-hydroxytryptamine receptor 1E (Homo sapiens), P28566; CHO 5-HT1E Ga15 NFAT-bla reporter, FRET, antagonist; inhibition, % at 6 µM; actives 0.99% (n = 65,000); AID 571, 2007;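 active means inhibition above a set limit, the mean inhibition across every tested compound plus 3 SD, cut at about 29% in these data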;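 further: signal is the 460 over 535 nm emission ratio of beta-lactamase substrate; 0% = agonist plus DMSO wells and 100% = wells without agonist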
Active calls of the source: *; / = no result given. Shown are actives, neighbours in structure and some others; about 3% of the full set was active somewhere.

SMILES	S1P1 ag pot	HTR1A agonist	S1P3 ag	5HT1E ag	5-HT1A blocker	HTR1E antagonist
C=CCc1ccccc1OCC(O)Cn1ccnc1C (stereo not drawn)	10	-1	0	-1	-4	1
CC(C)[C@H](NC(=O)OC(C)(C)C)c1nnc(SCC(=O)Nc2ccc(Br)cc2)o1	61*	-2	-1	0	35	12
CCc1ccc(S(=O)(=O)NCc2csc(-c3ccccc3)n2)s1	6	-1	0	-1	-12	-6
CCCCOc1ccc(OCCNS(=O)(=O)N(C)C)cc1	-48	-1	0	0	-10	-11
c1ccc2c(c1)CCOC2CNCCCN1CCCCC1 (stereo not drawn)	6	0	-3	-1	/	3
OC1CN=C2C=CC=CN2C1 (stereo not drawn)	-20	-1	0	-1	1	-5
Cc1nn(-c2nc3ccccc3s2)c(C)c1Oc1ccccc1O	6	-4	0	0	-12	-10
O=S(=O)(NCc1ccc2c(c1)OCO2)c1cccc(S(=O)(=O)N2CCOCC2)c1	11	-2	-1	0	-15	7
COc1cccc2cc(C(=O)N3CCc4ccccc43)c(=O)oc12	3	-4	-1	-1	-12	-8
c1ccc2[nH]c(CSc3ncnc4c3oc3ccccc34)nc2c1	44	0	1	0	21	38*
Cc1oc(-c2ccc(Cl)cc2)nc1CN1CCC(C(=O)N2CCc3ccccc3C2)CC1	3	32*	-2	1	-15	-2
O=C(COC(=O)C1CCN(S(=O)(=O)c2cccs2)CC1)c1cc2ccccc2o1	-6	-2	1	0	0	2
Cc1cc(C)n(-c2nc(NC(C)C)nc(NC(C)C)n2)n1	-14	-3	0	-2	11	30*
Cc1sc2ncnc(OCC(=O)N3CCN(S(=O)(=O)c4ccccc4)CC3)c2c1C	12	0	0	0	-6	-5
Cc1sc2ncn(CC(=O)OC(C)C(=O)NC(C)(C)C)c(=O)c2c1C (stereo not drawn)	/	98*	/	0	-5	-1
CCOc1ccccc1NC(=O)c1ccccc1-c1nc(-c2ccccc2)no1	-4	2	-1	1	46*	-14
CC(C)Oc1cccc(C(=O)Nc2ccccc2N2CCOCC2)c1	11	1	-1	-1	4	32*
C=CCc1ccccc1OCC(O)CN1CCN(c2ccc(OC)cc2)CC1 (stereo not drawn)	-36	-1	0	0	81*	11
O=S(=O)(Nc1nc2ccccc2nc1NCCN1CCOCC1)c1cccc(Cl)c1	-1	-1	0	-1	-1	-5
CCN(C(=O)c1cc2cc3ccc(C)cc3nc2o1)c1ccc(OC)cc1	-27	-2	1	-1	46*	-6
CC1=C(C)CS(=O)N(S(=O)(=O)c2ccc(Cl)cc2)C1 (stereo not drawn)	19	-4	-1	0	47*	-1
CCN(CCO)C(=O)C12CCC(C)(C(=O)C1)C2(C)C (stereo not drawn)	-9	0	-1	0	-20	-6
CCOc1ccc(-c2noc(-c3ccncc3)n2)cc1OCC	109*	0	17*	0	-4	-10
C=CCN1C(=Nc2cccnc2)SCC1(O)c1ccc(C)cc1 (stereo not drawn)	77*	-3	0	0	9	11
COc1ccc2nc3sc(C(=O)N4CCN(C)CC4)cc3cc2c1	-22	0	-1	25*	-9	1
SMILES	S1P1 ag pot	HTR1A agonist	S1P3 ag	5HT1E ag	5-HT1A blocker	HTR1E antagonist
Cc1cc(NC(=O)CCCS(=O)(=O)c2nc(-c3cccs3)cc(C(F)(F)F)n2)no1	36	-4	-2	1	98*	30*
CCn1c(Cc2ccccc2)nnc1SCC(=O)Nc1ccc(N2CCOCC2)c(Cl)c1	/	1	-1	1	-4	0
CCOc1ccccc1OCC(=O)Nc1nnc(COC)s1	-2	1	0	0	0	6
Fc1ccc(Cn2nnnc2CN2CCN(C3CCCC3)CC2)cc1	-16	-1	0	-1	4	-7
COc1ccc(-c2cc(N)n(S(=O)(=O)c3c(F)c(F)c(F)c(F)c3F)n2)cc1OC	17	0	0	0	46*	33*
CCCOc1ccc(C2C(C(=O)c3ccco3)=C(O)C(=O)N2CCCn2ccnc2)cc1 (stereo not drawn)	0	2	-1	1	-16	-6
COc1cc(C2C(C#N)=C(N)Oc3cc(N(C)C)ccc32)cc2c1OCO2 (stereo not drawn)	9	-2	-2	0	4	43*
O=C(OCC1COc2ccccc2O1)c1c(F)cccc1F (stereo not drawn)	/	1	/	0	-6	-5
COc1c(C)cc(Br)cc1C(=O)Nc1cccc(-c2nc3ncccc3o2)c1	-18	66*	0	0	12	14
CN1CCN(C(=O)c2ccc3c(c2)N(Cc2cccc(Cl)c2)C(=O)c2ccccc2S3=O)CC1 (stereo not drawn)	8	-1	0	15*	7	-1
COc1ccc(C(=O)c2no[n+]([O-])c2C(=O)c2ccc(OC)cc2)cc1	-7	1	0	0	-2	-4
CN(C)S(=O)(=O)c1ccc(NC(=O)c2cc3ccccc3o2)cc1	14	21*	-2	0	-8	20
Cc1ccc(S(=O)(=O)N(CCC#N)CCN2CCCC2)cc1	-33	-2	-1	0	16	3
COc1ccc(C(c2c(O)ccc3ccccc23)N2CCOCC2)c(OC)c1 (stereo not drawn)	110*	-7	-2	-1	107*	16
O=C(Nc1ccccc1N1CCCC1)c1ccc(Br)o1	-8	1	0	0	-5	-9
O=c1[nH]cnc2cc(Cl)ccc12	11	50*	-1	-2	5	1
